System: Fibroblast
Test: Multiplex assay against human fibroblast
Assay type: toxicity, cell-based
Procedure, shortened: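 Hoechst33342, BioTracker Green Microtubule Cytoskeleton Dye, MitoTracker Red and Annexin V Alexa Fluor 680 were added to live cells at seeding, and imaging on a CQ1 microscope at 37°C and 5% CO2 followed compound addition. Gating by CellPathfinder machine learning separated cells into Hoechst high-intensity objects or normal cells, then normal cells into healthy, pyknosed or fragmented nuclei, then pyknosed cells into mitotic or apoptotic. Per cents of healthy-nucleus cells are reported for the tubulin, mitochondrial-mass and membrane-permeability phenotypes.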

[1] = 12 h, 1 µM, compound concentration 1 uM, replicate 1
[2] = 12 h, 1 µM, compound concentration 1 uM, replicate 2
[3] = 12 h, 10 µM, compound concentration 10 uM, replicate 1
[4] = 12 h, 10 µM, compound concentration 10 uM, replicate 2
[5] = 24 h, 1 µM, compound concentration 1 uM, replicate 1
[6] = 24 h, 1 µM, compound concentration 1 uM, replicate 2
[7] = 24 h, 10 µM, compound concentration 10 uM, replicate 1
[8] = 24 h, 10 µM, compound concentration 10 uM, replicate 2
[9] = 48 h, 1 µM, compound concentration 1 uM, replicate 1
[10] = 48 h, 1 µM, compound concentration 1 uM, replicate 2
[11] = 48 h, 10 µM, compound concentration 10 uM, replicate 1
[12] = 48 h, 10 µM, compound concentration 10 uM, replicate 2

Cc1cc2c(cc1N1C(=O)c3cccc4c(CCCO)ccc(c34)C1=O)n(C)c(=O)n2C
Population Apoptotic (%) [1]: 68%
Population Fragmented Nuclei (%) [1]: 19%
Population Healthy Nuclei (%) [1]: 49%
Population Hoechst High Intensity Objects (%) [1]: 17%
Population Membrane Permeable-Phenotype (%) [1]: 30%
Population Mitochondria Different-Phenotype (%) [1]: 8%
Population Mitotic Cells (%) [1]: 31%
Population Normal (%) [1]: 82%
Population Pyknosed Nuclei (%) [1]: 31%
Population Tubulin-Different-Phenotype (%) [1]: 41%
Total Cell Count [1]: 148
Population Apoptotic (%) [2]: 0%
Population Fragmented Nuclei (%) [2]: 6%
Population Healthy Nuclei (%) [2]: 90%
Population Hoechst High Intensity Objects (%) [2]: 8%
Population Membrane Permeable-Phenotype (%) [2]: 1%
Population Mitochondria Different-Phenotype (%) [2]: 22%
Population Mitotic Cells (%) [2]: 100%
Population Normal (%) [2]: 91%
Population Pyknosed Nuclei (%) [2]: 3%
Population Tubulin-Different-Phenotype (%) [2]: 24%
Total Cell Count [2]: 104
Population Apoptotic (%) [3]: 68%
Population Fragmented Nuclei (%) [3]: 21%
Population Healthy Nuclei (%) [3]: 46%
Population Hoechst High Intensity Objects (%) [3]: 12%
Population Membrane Permeable-Phenotype (%) [3]: 21%
Population Mitochondria Different-Phenotype (%) [3]: 7%
Population Mitotic Cells (%) [3]: 31%
Population Normal (%) [3]: 87%
Population Pyknosed Nuclei (%) [3]: 31%
Population Tubulin-Different-Phenotype (%) [3]: 72%
Total Cell Count [3]: 126
Population Apoptotic (%) [4]: 37%
Population Fragmented Nuclei (%) [4]: 20%
Population Healthy Nuclei (%) [4]: 63%
Population Hoechst High Intensity Objects (%) [4]: 9%
Population Membrane Permeable-Phenotype (%) [4]: 29%
Population Mitochondria Different-Phenotype (%) [4]: 77%
Population Mitotic Cells (%) [4]: 62%
Population Normal (%) [4]: 90%
Population Pyknosed Nuclei (%) [4]: 16%
Population Tubulin-Different-Phenotype (%) [4]: 96%
Total Cell Count [4]: 54
Population Apoptotic (%) [5]: 46%
Population Fragmented Nuclei (%) [5]: 20%
Population Healthy Nuclei (%) [5]: 55%
Population Hoechst High Intensity Objects (%) [5]: 19%
Population Membrane Permeable-Phenotype (%) [5]: 31%
Population Mitochondria Different-Phenotype (%) [5]: 5%
Population Mitotic Cells (%) [5]: 53%
Population Normal (%) [5]: 80%
Population Pyknosed Nuclei (%) [5]: 24%
Population Tubulin-Different-Phenotype (%) [5]: 41%
Total Cell Count [5]: 130
Population Apoptotic (%) [6]: 40%
Population Fragmented Nuclei (%) [6]: 7%
Population Healthy Nuclei (%) [6]: 87%
Population Hoechst High Intensity Objects (%) [6]: 3%
Population Membrane Permeable-Phenotype (%) [6]: 0%
Population Mitochondria Different-Phenotype (%) [6]: 27%
Population Mitotic Cells (%) [6]: 60%
Population Normal (%) [6]: 96%
Population Pyknosed Nuclei (%) [6]: 5%
Population Tubulin-Different-Phenotype (%) [6]: 17%
Total Cell Count [6]: 96
Population Apoptotic (%) [7]: 58%
Population Fragmented Nuclei (%) [7]: 22%
Population Healthy Nuclei (%) [7]: 47%
Population Hoechst High Intensity Objects (%) [7]: 15%
Population Membrane Permeable-Phenotype (%) [7]: 13%
Population Mitochondria Different-Phenotype (%) [7]: 17%
Population Mitotic Cells (%) [7]: 41%
Population Normal (%) [7]: 84%
Population Pyknosed Nuclei (%) [7]: 29%
Population Tubulin-Different-Phenotype (%) [7]: 45%
Total Cell Count [7]: 115
Population Apoptotic (%) [8]: 80%
Population Fragmented Nuclei (%) [8]: 18%
Population Healthy Nuclei (%) [8]: 62%
Population Hoechst High Intensity Objects (%) [8]: 11%
Population Membrane Permeable-Phenotype (%) [8]: 41%
Population Mitochondria Different-Phenotype (%) [8]: 76%
Population Mitotic Cells (%) [8]: 20%
Population Normal (%) [8]: 88%
Population Pyknosed Nuclei (%) [8]: 18%
Population Tubulin-Different-Phenotype (%) [8]: 76%
Total Cell Count [8]: 61
Population Apoptotic (%) [9]: 34%
Population Fragmented Nuclei (%) [9]: 31%
Population Healthy Nuclei (%) [9]: 45%
Population Hoechst High Intensity Objects (%) [9]: 21%
Population Membrane Permeable-Phenotype (%) [9]: 28%
Population Mitochondria Different-Phenotype (%) [9]: 2%
Population Mitotic Cells (%) [9]: 65%
Population Normal (%) [9]: 78%
Population Pyknosed Nuclei (%) [9]: 22%
Population Tubulin-Different-Phenotype (%) [9]: 30%
Total Cell Count [9]: 129
Population Apoptotic (%) [10]: 100%
Population Fragmented Nuclei (%) [10]: 28%
Population Healthy Nuclei (%) [10]: 69%
Population Hoechst High Intensity Objects (%) [10]: 9%
Population Membrane Permeable-Phenotype (%) [10]: 21%
Population Mitochondria Different-Phenotype (%) [10]: 1%
Population Mitotic Cells (%) [10]: 0%
Population Normal (%) [10]: 90%
Population Pyknosed Nuclei (%) [10]: 2%
Population Tubulin-Different-Phenotype (%) [10]: 35%
Total Cell Count [10]: 118
Population Apoptotic (%) [11]: 90%
Population Fragmented Nuclei (%) [11]: 35%
Population Healthy Nuclei (%) [11]: 54%
Population Hoechst High Intensity Objects (%) [11]: 18%
Population Membrane Permeable-Phenotype (%) [11]: 22%
Population Mitotic Cells (%) [11]: 10%
Population Normal (%) [11]: 81%
Population Pyknosed Nuclei (%) [11]: 10%
Population Tubulin-Different-Phenotype (%) [11]: 62%
Total Cell Count [11]: 120
Population Apoptotic (%) [12]: 66%
Population Fragmented Nuclei (%) [12]: 26%
Population Healthy Nuclei (%) [12]: 68%
Population Hoechst High Intensity Objects (%) [12]: 9%
Population Membrane Permeable-Phenotype (%) [12]: 23%
Population Mitochondria Different-Phenotype (%) [12]: 5%
Population Mitotic Cells (%) [12]: 33%
Population Normal (%) [12]: 90%
Population Pyknosed Nuclei (%) [12]: 6%
Population Tubulin-Different-Phenotype (%) [12]: 85%
Total Cell Count [12]: 55

Source: ChEMBL document CHEMBL4689842, “EUbOPEN Chemogenomics Library wave 1” (2021)
